Results as given in ChEMBL document CHEMBL3102784, “Salicylanilide diethyl phosphates: synthesis, antimicrobial activity and cytotoxicity” (Bioorg Med Chem, 2014).
Converted amounts (≈) assume the structure as drawn. The source made the active and inactive calls. No cut-off for these calls is given here.

How the values were obtained:
Mycobacterium avium [1] = experiment: Antimycobacterial activity against isoniazid, rifampicin, ethambutol and ofloxacin-resistant Mycobacterium avium My 330/88 after 21 days; format: functional; conditions: My 330/88, 504 h
Procedure, shortened: (§1)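 Micromethod MIC in Šula's semisynthetic medium at 37 °C. Compounds added in DMSO at 1000 down to 0.032 µmol/L. Isoniazid standard in sterile water at 0.5–250 µmol/L. Inocula: H37Rv 10^3, M. avium 10^5, M. kansasii 10^4. Read at 14 and 21 d, plus 7 d for M. kansasii.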

Mycobacterium avium [2] = experiment: Antimycobacterial activity against isoniazid, rifampicin, ethambutol and ofloxacin-resistant Mycobacterium avium My 330/88 after 14 days; format: functional; conditions: My 330/88, 336 h; procedure, shortened: as §1
[3] = system: Mycobacterium tuberculosis; experiment: Antimycobacterial activity against Mycobacterium tuberculosis H37Rv My 331/88 after 21 days; format: functional; conditions: H37Rv My 331/88, 504 h; procedure, shortened: as §1
[4] = system: Mycobacterium tuberculosis; experiment: Antimycobacterial activity against Mycobacterium tuberculosis H37Rv My 331/88 after 14 days; format: functional; conditions: H37Rv My 331/88, 336 h; procedure, shortened: as §1
[5] = system: Trichophyton mentagrophytes; experiment: Antifungal activity against Trichophyton mentagrophytes 445 after 120 hrs by broth microdilution method; format: functional; conditions: Trichophyton mentagrophytes, 445, 120 h
Procedure, shortened: (§2)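 Filamentous dermatophyte tested by broth microdilution in RPMI 1640 with glutamine, fluconazole as reference. Value expressed as IC50 relative to growth control. Read at 72 and 120 h.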

[6] = system: Trichophyton mentagrophytes; experiment: Antifungal activity against Trichophyton mentagrophytes 445 after 72 hrs by broth microdilution method; format: functional; conditions: Trichophyton mentagrophytes, 445, 72 h; procedure, shortened: as §2
Lichtheimia corymbifera [7] = experiment: Antifungal activity against Absidia corymbifera 272 after 48 hrs by broth microdilution method; format: functional; conditions: Lichtheimia corymbifera, 272, 48 h
Procedure, shortened: (§3)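 Broth microdilution in RPMI 1640 with glutamine, fluconazole as reference. For yeasts, MIC is ≥80% growth reduction (IC80) versus control. For filamentous fungi, the value is expressed as IC50. Readings at 24 and 48 h.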

Lichtheimia corymbifera [8] = experiment: Antifungal activity against Absidia corymbifera 272 after 24 hrs by broth microdilution method; format: functional; conditions: Lichtheimia corymbifera, 272, 24 h; procedure, shortened: as §3
Aspergillus fumigatus [9] = experiment: Antifungal activity against Aspergillus fumigatus 231 after 48 hrs by broth microdilution method; format: functional; conditions: Aspergillus fumigatus, 231, 48 h; procedure, shortened: as §3
Aspergillus fumigatus [10] = experiment: Antifungal activity against Aspergillus fumigatus 231 after 24 hrs by broth microdilution method; format: functional; conditions: Aspergillus fumigatus, 231, 24 h; procedure, shortened: as §3
Trichosporon asahii [11] = experiment: Antifungal activity against Trichosporon asahii 1188 after 48 hrs by broth microdilution method; format: functional; conditions: Trichosporon asahii, 1188, 48 h; procedure, shortened: as §3
Trichosporon asahii [12] = experiment: Antifungal activity against Trichosporon asahii 1188 after 24 hrs by broth microdilution method; format: functional; conditions: Trichosporon asahii, 1188, 24 h; procedure, shortened: as §3
Pichia kudriavzevii [13] = experiment: Antifungal activity against Candida krusei E28 after 48 hrs by broth microdilution method; format: functional; conditions: E28, 48 h; procedure, shortened: as §3
Pichia kudriavzevii [14] = experiment: Antifungal activity against Candida krusei E28 after 24 hrs by broth microdilution method; format: functional; conditions: E28, 24 h; procedure, shortened: as §3
Candida albicans [15] = experiment: Antifungal activity against Candida albicans ATCC 44859 after 48 hrs by broth microdilution method; format: functional; conditions: ATCC 44859, 48 h; procedure, shortened: as §3
Candida albicans [16] = experiment: Antifungal activity against Candida albicans ATCC 44859 after 24 hrs by broth microdilution method; format: functional; conditions: ATCC 44859, 24 h; procedure, shortened: as §3
Nakaseomyces glabratus = experiment: Antifungal activity against Candida glabrata 20/I at 500 micromol/L after 24 to 48 hrs by broth microdilution method; format: functional, organism-based; procedure, shortened: as §3
Candida tropicalis = experiment: Antifungal activity against Candida tropicalis 156 at 500 micromol/L after 24 to 48 hrs by broth microdilution method; format: functional, organism-based; procedure, shortened: as §3
Pseudomonas aeruginosa = experiment: Antibacterial activity against Pseudomonas aeruginosa CCM 1961 at 500 micromol/L after 24 to 48 hrs by broth microdilution method; format: functional, organism-based
Procedure, shortened: (§4)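 Broth microdilution in Mueller–Hinton broth, compounds dissolved in DMSO, tested over a dilution series from 500 downward. MIC taken as ≥95% growth reduction (IC95) versus drug-free control. Benzylpenicillin comparator. Readings at 24 and 48 h.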

Klebsiella pneumoniae [17] = experiment: Antibacterial activity against ESBL-positive Klebsiella pneumoniae J 14368/08 at 500 micromol/L after 24 to 48 hrs by broth microdilution method; format: functional, organism-based; procedure, shortened: as §4
Klebsiella pneumoniae [18] = experiment: Antibacterial activity against Klebsiella pneumoniae D 11750/08 at 500 micromol/L after 24 to 48 hrs by broth microdilution method; format: functional, organism-based; procedure, shortened: as §4
Escherichia coli = experiment: Antibacterial activity against Escherichia coli CCM 4517 at 500 micromol/L after 24 to 48 hrs by broth microdilution method; format: functional, organism-based; procedure, shortened: as §4
Enterococcus sp. = experiment: Antibacterial activity against Enterococcus sp. J 14365/08 at 500 micromol/L after 24 to 48 hrs by broth microdilution method; format: functional, organism-based; procedure, shortened: as §4
[19] = system: Staphylococcus epidermidis; experiment: Antibacterial activity against Staphylococcus epidermidis H 6966/08 after 48 hrs by broth microdilution method; format: functional; conditions: H 6966/08, 48 h; procedure, shortened: as §4
[20] = system: Staphylococcus epidermidis; experiment: Antibacterial activity against Staphylococcus epidermidis H 6966/08 after 24 hrs by broth microdilution method; format: functional; conditions: H 6966/08, 24 h; procedure, shortened: as §4
Staphylococcus aureus [21] = experiment: Antibacterial activity against methicillin-resistant Staphylococcus aureus H 5996/08 after 48 hrs by broth microdilution method; format: functional; conditions: H 5996/08, 48 h; procedure, shortened: as §4
Staphylococcus aureus [22] = experiment: Antibacterial activity against methicillin-resistant Staphylococcus aureus H 5996/08 after 24 hrs by broth microdilution method; format: functional; conditions: H 5996/08, 24 h; procedure, shortened: as §4
Staphylococcus aureus [23] = experiment: Antibacterial activity against Staphylococcus aureus CCM 4516/08 after 48 hrs by broth microdilution method; format: functional; conditions: CCM 4516/08, 48 h; procedure, shortened: as §4
Staphylococcus aureus [24] = experiment: Antibacterial activity against Staphylococcus aureus CCM 4516/08 after 24 hrs by broth microdilution method; format: functional; conditions: CCM 4516/08, 24 h; procedure, shortened: as §4
Mycobacterium kansasii [25] = experiment: Antimycobacterial activity against Mycobacterium kansasii 6509/96 after 21 days; format: functional; conditions: 6509/96, 504 h; procedure, shortened: as §1
Mycobacterium kansasii [26] = experiment: Antimycobacterial activity against Mycobacterium kansasii 6509/96 after 14 days; format: functional; conditions: 6509/96, 336 h; procedure, shortened: as §1
Mycobacterium kansasii [27] = experiment: Antimycobacterial activity against Mycobacterium kansasii 6509/96 after 7 days; format: functional; conditions: 6509/96, 168 h; procedure, shortened: as §1
Mycobacterium kansasii [28] = experiment: Antimycobacterial activity against Mycobacterium kansasii My 235/80 after 21 days; format: functional; conditions: My 235/80, 504 h; procedure, shortened: as §1
Mycobacterium kansasii [29] = experiment: Antimycobacterial activity against Mycobacterium kansasii My 235/80 after 14 days; format: functional; conditions: My 235/80, 336 h; procedure, shortened: as §1
HepG2 = experiment: Cytotoxicity against human HepG2 cells after 24 hrs by CellTiter assay; format: cell-based; conditions: HepG2, 24 h
Procedure, shortened: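 HepG2 cells (passage 27–33) in MEM with 10% FBS, L-glutamine and NEAA, seeded at 1×10^4 per well. Treated next day with compounds at 0.1–100 µM (or 0.1–25 µmol/L), triplicates, <1% DMSO, for 24 h at 37 °C, 5% CO2. MTS reagent added for 2 h, absorbance read at 490 nm. IC50 taken against untreated (100%) and 10% DMSO (0%) controls.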

Mycobacterium kansasii [30] = experiment: Antimycobacterial activity against Mycobacterium kansasii My 235/80 after 7 days; format: functional; conditions: My 235/80, 168 h; procedure, shortened: as §1

SMILES	MIC (Mycobacterium avium [1]) [µM]	MIC (Mycobacterium avium [2]) [µM]	MIC [3] [µM]	MIC [4] [µM]	MIC50 [5] [µM]	MIC50 [6] [µM]	MIC50 (Lichtheimia corymbifera [7]) [µM]	MIC50 (Lichtheimia corymbifera [8]) [µM]	MIC50 (Aspergillus fumigatus [9]) [µM]	MIC50 (Aspergillus fumigatus [10]) [µM]	MIC80 (Trichosporon asahii [11]) [µM]	MIC80 (Trichosporon asahii [12]) [µM]	MIC80 (Pichia kudriavzevii [13]) [µM]	MIC80 (Pichia kudriavzevii [14]) [µM]	MIC80 (Candida albicans [15]) [µM]	MIC80 (Candida albicans [16]) [µM]	Activity (Nakaseomyces glabratus)	Activity (Candida tropicalis)	Activity (Pseudomonas aeruginosa)	Activity (Klebsiella pneumoniae [17])	other results
CCOP(=O)(OCC)Oc1ccc(Br)cc1C(=O)Nc1ccc(Br)cc1	8 (≈ 4.06 µg/mL)	8 (≈ 4.06 µg/mL)	2 (≈ 1.01 µg/mL)	2 (≈ 1.01 µg/mL)	3.9 (≈ 1.98 µg/mL)	3.9 (≈ 1.98 µg/mL)	125 (≈ 63.4 µg/mL)	125 (≈ 63.4 µg/mL)	500 (≈ 254 µg/mL)	500 (≈ 254 µg/mL)	62.5 (≈ 31.7 µg/mL)	62.5 (≈ 31.7 µg/mL)	125 (≈ 63.4 µg/mL)	125 (≈ 63.4 µg/mL)	> 500	> 500	inactive	inactive	inactive	inactive	Activity (Klebsiella pneumoniae [18]): inactive; Activity (Escherichia coli): inactive; Activity (Enterococcus sp.): inactive; MIC95 [19]: 1.95 µM (≈ 0.989 µg/mL); MIC95 [20]: 1.95 µM (≈ 0.989 µg/mL); MIC95 (Staphylococcus aureus [21]): 3.9 µM (≈ 1.98 µg/mL); MIC95 (Staphylococcus aureus [22]): 3.9 µM (≈ 1.98 µg/mL); MIC95 (Staphylococcus aureus [23]): 7.81 µM (≈ 3.96 µg/mL); MIC95 (Staphylococcus aureus [24]): 7.81 µM (≈ 3.96 µg/mL); MIC (Mycobacterium kansasii [25]): 4 µM (≈ 2.03 µg/mL); MIC (Mycobacterium kansasii [26]): 4 µM (≈ 2.03 µg/mL); MIC (Mycobacterium kansasii [27]): 4 µM (≈ 2.03 µg/mL); MIC (Mycobacterium kansasii [28]): 4 µM (≈ 2.03 µg/mL); MIC (Mycobacterium kansasii [29]): 4 µM (≈ 2.03 µg/mL); IC50 (HepG2): 5.6 µM; MIC (Mycobacterium kansasii [30]): 2 µM (≈ 1.01 µg/mL)
CCOP(=O)(OCC)Oc1cc(Cl)ccc1C(=O)Nc1cccc(F)c1	16 (≈ 6.43 µg/mL)	16 (≈ 6.43 µg/mL)	8 (≈ 3.21 µg/mL)	8 (≈ 3.21 µg/mL)	500 (≈ 201 µg/mL)	500 (≈ 201 µg/mL)	> 500	> 500	> 500	> 500	> 500	> 500	> 500	> 500	> 500	> 500	inactive	inactive	inactive	inactive	Activity (Klebsiella pneumoniae [18]): inactive; Activity (Escherichia coli): inactive; Activity (Enterococcus sp.): inactive; MIC95 [19]: 250 µM (≈ 100 µg/mL); MIC95 [20]: 250 µM (≈ 100 µg/mL); MIC95 (Staphylococcus aureus [21]): 250 µM (≈ 100 µg/mL); MIC95 (Staphylococcus aureus [22]): 250 µM (≈ 100 µg/mL); MIC95 (Staphylococcus aureus [23]): 250 µM (≈ 100 µg/mL); MIC95 (Staphylococcus aureus [24]): 125 µM (≈ 50.2 µg/mL); MIC (Mycobacterium kansasii [25]): 16 µM (≈ 6.43 µg/mL); MIC (Mycobacterium kansasii [26]): 16 µM (≈ 6.43 µg/mL); MIC (Mycobacterium kansasii [27]): 8 µM (≈ 3.21 µg/mL); MIC (Mycobacterium kansasii [28]): 16 µM (≈ 6.43 µg/mL); MIC (Mycobacterium kansasii [29]): 16 µM (≈ 6.43 µg/mL); IC50 (HepG2): 11.2 µM; MIC (Mycobacterium kansasii [30]): 8 µM (≈ 3.21 µg/mL)
CCOP(=O)(OCC)Oc1ccc(Br)cc1C(=O)Nc1cccc(Cl)c1	16 (≈ 7.4 µg/mL)	16 (≈ 7.4 µg/mL)	4 (≈ 1.85 µg/mL)	4 (≈ 1.85 µg/mL)	15.6 (≈ 7.23 µg/mL)	7.81 (≈ 3.61 µg/mL)	> 500	> 500	> 500	> 500	62.5 (≈ 28.9 µg/mL)	15.6 (≈ 7.23 µg/mL)	125 (≈ 57.8 µg/mL)	31.2 (≈ 14.5 µg/mL)	> 500	> 500	inactive	inactive	inactive	inactive	Activity (Klebsiella pneumoniae [18]): inactive; Activity (Escherichia coli): inactive; Activity (Enterococcus sp.): inactive; MIC95 [19]: 250 µM (≈ 116 µg/mL); MIC95 [20]: 125 µM (≈ 57.8 µg/mL); MIC95 (Staphylococcus aureus [21]): 250 µM (≈ 116 µg/mL); MIC95 (Staphylococcus aureus [22]): 125 µM (≈ 57.8 µg/mL); MIC95 (Staphylococcus aureus [23]): 250 µM (≈ 116 µg/mL); MIC95 (Staphylococcus aureus [24]): 125 µM (≈ 57.8 µg/mL); MIC (Mycobacterium kansasii [25]): 8 µM (≈ 3.7 µg/mL); MIC (Mycobacterium kansasii [26]): 8 µM (≈ 3.7 µg/mL); MIC (Mycobacterium kansasii [27]): 4 µM (≈ 1.85 µg/mL); MIC (Mycobacterium kansasii [28]): 8 µM (≈ 3.7 µg/mL); MIC (Mycobacterium kansasii [29]): 8 µM (≈ 3.7 µg/mL); IC50 (HepG2): 6.52 µM; MIC (Mycobacterium kansasii [30]): 4 µM (≈ 1.85 µg/mL)
